From ChEMBL document CHEMBL5712094, “The Gridlock transcriptional repressor impedes vertebrate heart regeneration by restricting expression of lysine methyltransferase” (2020)
The source made the active and inactive calls. The calls are words filed in the database; no cut-off is given here.

How the values were obtained:
Cardiac Muscle Cell [1] = test: In vivo inhibition of Smyd2 KMT activity in grl5nt-/- mutant Zebrafish assessed as decrease in cardiomyocyte proliferation at 10 uM by immunostaining analysis; type: functional, cell-based; settings: Danio rerio
How it was run: (§1)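 Adult zebrafish (WT siblings or grl5nt−/− mutants) underwent ventricular apex resection. Bath treatment in aquarium water ran from 6 to 7 dpa, with 0.5‰ DMSO as the vehicle control. Hearts were fixed at 7 dpa in 4% PFA and cut as 10 µm cryosections. Sections were given antigen retrieval at 98°C for 20 min, then stained for PCNA and Mef2. For each heart, 4-6 sections with the largest injury were imaged with a 10× objective. PCNA+Mef2+/Mef2+ cells were counted in a fixed region around the injury, and the section values were averaged per heart. n=5-11 fish.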

[2] = target: N-lysine methyltransferase SMYD2 (Homo sapiens) (UniProt Q9NRG4); test: Inhibition of Smyd2 KMT activity in human HEK 293T cells co-transfected with Flag-STAT3 and HA-Smyd2b assessed as decrease in Stat3 methylation at 15 to 25 uM for 6 hrs by Co-IP assay; type: cell-based; settings: dose 15-25 µM
Chain of N-lysine methyltransferase SMYD2 (Homo sapiens) (Q9NRG4 whole entry): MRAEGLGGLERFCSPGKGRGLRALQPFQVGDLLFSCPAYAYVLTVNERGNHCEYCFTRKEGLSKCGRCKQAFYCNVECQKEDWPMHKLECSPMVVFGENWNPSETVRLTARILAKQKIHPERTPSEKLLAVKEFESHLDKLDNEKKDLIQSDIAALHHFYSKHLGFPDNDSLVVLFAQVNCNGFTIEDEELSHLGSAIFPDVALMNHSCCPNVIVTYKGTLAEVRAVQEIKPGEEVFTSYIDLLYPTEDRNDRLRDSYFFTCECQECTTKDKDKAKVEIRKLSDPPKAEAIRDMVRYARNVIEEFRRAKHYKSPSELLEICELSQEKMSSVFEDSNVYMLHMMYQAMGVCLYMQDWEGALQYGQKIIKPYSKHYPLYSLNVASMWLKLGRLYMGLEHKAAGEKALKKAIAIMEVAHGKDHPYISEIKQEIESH
How it was run: (§2)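 HEK 293T cells were co-transfected with Flag-Stat3 and HA-Smyd2b. Compound was added at 15 or 25 µM for 6 h, or at 2.5 or 5 µM for 28 h, before harvest at 48 h post-transfection. Lysates were made in denaturing buffer with 1% SDS at 100°C for 20 min, then diluted to 0.1% SDS. Stat3 was immunoprecipitated with anti-Flag beads for 4 h. Blots were probed for methyl-lysine and P-Stat3, normalized to Flag-Stat3. n=3.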

Cardiac Muscle Cell [3] = test: In vivo inhibition of Smyd2 KMT activity in grl5nt-/- mutant Zebrafish assessed as decrease in p-STAT3 level cardiomyocyte at 10 uM by immunostaining analysis; type: functional, cell-based; settings: Danio rerio
How it was run: (§3)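 grl5nt−/− zebrafish underwent ventricular resection and were bath-treated in aquarium water from 6 to 7 dpa, with 0.5‰ DMSO as vehicle. Cryosections at 7 dpa were double-immunostained for P-Stat3 and Mef2. CMs with nuclear or perinuclear cytosolic P-Stat3 were counted in the injury border zone. n=4-6 fish; mean±s.e.m.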

[4] = target: N-lysine methyltransferase SMYD2 (Homo sapiens) (UniProt Q9NRG4); test: Inhibition of Smyd2 KMT activity in human HEK 293T cells co-transfected with Flag-STAT3 and HA-Smyd2b assessed as decrease in Stat3 phosphorylation at 15 to 25 uM for 6 hrs by Co-IP assay; type: cell-based; settings: dose 15-25 µM; how it was run: as §2
[5] = In vivo inhibition of Smyd2 KMT activity in Zebrafish assessed as decrease in cardiomyocyte proliferation at 10 uM by immunostaining analysis relative to control; type: functional; settings: Danio rerio, Cardiac muscle cell; how it was run: as §1
[6] = In vivo inhibition of Smyd2 KMT activity in Zebrafish assessed as decrease in cardiomyocyte proliferation at 5 uM by immunostaining analysis relative to control; type: functional; settings: Danio rerio, Cardiac muscle cell; how it was run: as §1
Cardiac Muscle Cell [7] = test: In vivo inhibition of Smyd2 KMT activity in grl5nt-/- mutant Zebrafish assessed as decrease in p-STAT3 level cardiomyocyte at 5 uM by immunostaining analysis; type: functional, cell-based; settings: Danio rerio; how it was run: as §3
[8] = target: N-lysine methyltransferase SMYD2 (Homo sapiens) (UniProt Q9NRG4); test: Inhibition of Smyd2 KMT activity in human HEK 293T cells co-transfected with Flag-STAT3 and HA-Smyd2b assessed as decrease in Stat3 phosphorylation at 5 to 2.5 uM for 28 hrs by Co-IP assay; type: cell-based; settings: dose 5-2.5 µM; how it was run: as §2
[9] = target: N-lysine methyltransferase SMYD2 (Homo sapiens) (UniProt Q9NRG4); test: Inhibition of Smyd2 KMT activity in human HEK 293T cells co-transfected with Flag-STAT3 and HA-Smyd2b assessed as decrease in Stat3 methylation at 5 to 2.5 uM for 28 hrs by Co-IP assay; type: cell-based; settings: dose 5-2.5 µM; how it was run: as §2
Cardiac Muscle Cell [10] = test: In vivo inhibition of Smyd2 KMT activity in grl5nt-/- mutant Zebrafish assessed as decrease in cardiomyocyte proliferation at 5 uM by immunostaining analysis; type: functional, cell-based; settings: Danio rerio; how it was run: as §1

Row | inhibition [2] | inhibition [4] | inhibition [8] | inhibition [9] | SMILES | inhibition (Cardiac Muscle Cell [1]) | inhibition (Cardiac Muscle Cell [3]) | inhibition in vivo at 10 µM [5] | inhibition in vivo at 5 µM [6] | inhibition (Cardiac Muscle Cell [7]) | inhibition (Cardiac Muscle Cell [10])
1 | Active | Active |  |  | O=C1COc2c(CCNCCN(C(=O)CCNCCc3ccc(Cl)c(Cl)c3)C3CCCCC3)ccc(O)c2N1 | Active | Active | 34% |  |  | 
2 |  |  | Active | Active | Cc1cn(CCN2CCN(c3ccccc3-c3cc(C#N)cc(C(=O)NCCCN4CCCC4)c3)CC2)c2ccccc12 |  |  |  | 25% | Active | Active
